HNF4A DNA FP – change in binding of human HNF4A to DNA, primary screen, biochemical, fluorescence polarization, FITC-DNA | Hepatocyte nuclear factor 4-alpha (Homo sapiens), P41235 | activity change, % at 10 µM | AID 1224865, 2016 | actives 0.3% (n = 360,000) | 1 h; in the data active = activity change above about 30%, passing the limit was not always enough
IDE cell activ – human IDE activators in live cells, primary screen, fluorescence polarization, HEK cells, FAbeta-B substrate. Insulin-degrading enzyme (Homo sapiens), P14735. FAbeta-B cleavage; 0% vehicle, 100% cell-free pure enzyme wells. activation, % at 5.96 µM. actives 0.073% (n = 340,000);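 active = activation above the mean of all tested compounds plus 3 SD, set per screening campaign, cut at about 17% in these data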
IDE inh – human IDE inhibitors in live cells, primary screen, fluorescence polarization, HEK cells, FAbetaB substrate; FAbetaB cleavage; inhibition, % at 5.59 µM; actives 0.41% (n = 320,000); AID 434962, 2010;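 active = percent inhibition above the average of all tested compounds plus 3 SD, set per screening campaign, cut at about 16% in these data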;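 note: IDE supplied by intact live HEK cells; FP after avidin binding of uncleaved biotin substrate so inhibition keeps polarization high; 0% = DMSO wells and 100% = 60 µM reference IDE inhibitor Ii1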
TPT1 inhibitor – Candida albicans TPT1 enzyme inhibitors, primary screen, biochemical, fluorescence polarization | tRNA 2'-phosphotransferase TPT1 (Candida albicans SC5314) | recombinant caTPT1, FP RNA substrate dephosphorylation | inhibition, % at 5 µM | actives 0.81% (n = 300,000);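 active = inhibition above the mean of all tested compounds plus 3 SD, set per screening campaign, cut at about 24% in these data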;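 note: plate controls were DMSO alone for no effect and ferristatin control at 100 nM for full effect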
CSN inh – inhibitors of CSN-mediated cullin deneddylation, primary screen, biochemical, fluorescence polarization, uHTS; COP9 signalosome complex subunit 5 (Homo sapiens), Q92905; Purified CSN, SCF-Nedd8-OG deneddylation; inhibition, % at 12.5 µM; actives 0.38% (n = 360,000);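 active = pattern-corrected inhibition above about 35%, with an unprinted fluorescence ratio check between 0.5 and 1.5, limit read from the data, passing the limit was not always enough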;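 note: 0% = enzyme with substrate and 100% = substrate without enzyme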
Target sequence (Q92905 whole entry, looked up, one chain of several): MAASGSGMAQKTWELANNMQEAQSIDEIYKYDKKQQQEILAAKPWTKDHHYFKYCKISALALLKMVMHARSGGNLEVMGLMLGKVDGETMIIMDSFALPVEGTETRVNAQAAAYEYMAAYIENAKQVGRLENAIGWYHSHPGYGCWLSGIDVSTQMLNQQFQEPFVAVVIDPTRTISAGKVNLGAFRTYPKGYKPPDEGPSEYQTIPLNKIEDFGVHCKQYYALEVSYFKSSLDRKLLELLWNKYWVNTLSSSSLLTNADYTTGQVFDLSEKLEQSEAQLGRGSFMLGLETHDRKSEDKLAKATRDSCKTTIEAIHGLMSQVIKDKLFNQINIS
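assay system = purified human Csn5 enzyme expressed in HEK293T cells | amount = 0.24 nM enzyme | buffer or medium = Tris/NaCl/DTT buffer, pH 7.5 | reagent = 10 nM SCFSkp2-Nedd8OG | compound = one concentration, 12.5 µM, 0.25% DMSO | times = 90 min reaction at room temperature | signal = FP | read-out basis = % inhibition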
Rpn11 block – Rpn11 (PSMD14) deubiquitinase inhibitors, primary screen, biochemical, fluorescence polarization, uHTS; 26S proteasome non-ATPase regulatory subunit 14 (Homo sapiens), O00487; human 26S proteasome, Ub4-pepOG fluorescence polarization; 20S core pre-blocked with epoxomicin; calls only at 20 µM; actives 0.59% (n = 360,000); AID 588493, 2011;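 active = inhibition at 20 µM, scaled to each plate's controls, above about 33%, limit read from the data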
Target sequence (O00487 whole entry, looked up): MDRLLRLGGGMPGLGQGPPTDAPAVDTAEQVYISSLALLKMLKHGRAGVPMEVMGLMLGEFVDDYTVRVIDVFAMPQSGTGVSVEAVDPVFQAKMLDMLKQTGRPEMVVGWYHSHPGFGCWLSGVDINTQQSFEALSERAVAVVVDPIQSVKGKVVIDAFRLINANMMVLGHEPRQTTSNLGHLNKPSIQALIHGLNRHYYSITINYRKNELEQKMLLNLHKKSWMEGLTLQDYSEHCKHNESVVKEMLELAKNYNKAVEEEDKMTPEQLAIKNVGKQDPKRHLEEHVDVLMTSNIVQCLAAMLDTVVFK
* marks the source's active call; other numbers are inactive results. The list is not random: actives were taken first. Their share in the collection is about 1.7%.

For Cc1c(-n2cc(C(=O)c3cc(F)ccc3O)cc(C#N)c2=O)c(=O)n(-c2ccccc2)n1C the results were HNF4A DNA FP 15.3, IDE cell activ -10.0, IDE inh 11.0, TPT1 inhibitor 3.6, CSN inh 7.5 and Rpn11 block inactive.
`CCOC(=O)c1cccc(P(C)(C)=O)c1` gave HNF4A DNA FP -1.0, IDE cell activ 19.1*, IDE inh -2.7, TPT1 inhibitor -1.7, CSN inh -0.4 and Rpn11 block inactive.
Screening CCN(CC(=O)Nc1ccc(OC)cc1)CC(=O)Nc1ccc(Br)cc1F returned HNF4A DNA FP -2.7, IDE cell activ -0.3, IDE inh 1.2, TPT1 inhibitor 2.3, CSN inh 2.9 and Rpn11 block inactive.
For COc1ccc(NC(=O)COC(=O)C2CCN(C(=O)c3ccc(Cl)cc3)CC2)c([N+](=O)[O-])c1 the results were HNF4A DNA FP 0.2, IDE cell activ 4.4, IDE inh 3.0, CSN inh -5.6 and Rpn11 block inactive.
For COc1ccc(Cc2nc3ccccc3n2CC(=O)N/N=C/c2ccc(O)cc2)cc1OC the results were HNF4A DNA FP 0.7, IDE cell activ -0.5, IDE inh 2.5, TPT1 inhibitor -3.4, CSN inh 1.1 and Rpn11 block inactive.
`CC(C)Cn1c(SCC(=O)N(C)C2CCS(=O)(=O)C2)nc2cc(Cl)ccc2c1=O` (configuration not stated) gave HNF4A DNA FP 1.3, IDE cell activ 4.4, IDE inh -3.3, TPT1 inhibitor -3.0, CSN inh 2.4 and Rpn11 block inactive.
`COc1ccc(NC(=O)C/C(C)=N/NC(=O)c2cnccn2)cc1` gave HNF4A DNA FP 30.3*, IDE cell activ 3.2, IDE inh 0.0, TPT1 inhibitor -2.4, CSN inh 1.9 and Rpn11 block inactive.
For CCOc1ccc2noc3c2c1C(=O)c1ccccc1-3 the results were HNF4A DNA FP -89.1, IDE cell activ 44.1*, IDE inh -10.5, TPT1 inhibitor -92.0, CSN inh -72.0 and Rpn11 block inactive.
`Cc1ccc(-c2nn(-c3ccccc3)cc2C=C2SC(=S)N(CCS(=O)(=O)O)C2=O)cc1` gave HNF4A DNA FP -29.1, CSN inh 47.2* and Rpn11 block inactive.
For COc1ccc(C2C=C(c3ccc(Br)s3)Nc3ncnn32)cc1OC (configuration not stated) the results were IDE inh 38.7* and TPT1 inhibitor -86.8.
Nc1nn(-c2cccc(F)n2)cc1-c1ccccc1 was read as HNF4A DNA FP 39.2*, IDE cell activ 2.7, CSN inh 1.0 and Rpn11 block inactive.
`CCc1ccc2nc(N3C(=O)C(O)=C(C(=O)c4ccco4)C3c3cccs3)sc2c1` (configuration not stated) gave HNF4A DNA FP 7.6, IDE cell activ -1.5, IDE inh 0.5, TPT1 inhibitor -3.3, CSN inh 11.5 and Rpn11 block active.
For CCCCc1nn2c(N)c(/C=C3\C=Nc4ccccc43)c(=O)nc2s1 the results were HNF4A DNA FP 5.6, IDE cell activ -0.1, IDE inh -2.3, TPT1 inhibitor 5.3, CSN inh 1.6 and Rpn11 block inactive.
O=C(COc1ccccc1)N[C@@H]1c2ccccc2CC[C@@H]1O was read as HNF4A DNA FP -0.8, IDE cell activ 1.5, CSN inh 56.6* and Rpn11 block inactive.
Screening Cc1ccccc1NS(=O)(=O)c1ccc(C(=O)OCC(=O)NCC(C)C)cc1 returned HNF4A DNA FP 31.2*, IDE cell activ 5.7, IDE inh -0.6, TPT1 inhibitor -2.0, CSN inh 2.1 and Rpn11 block inactive.
`COc1ccc(Cl)cc1N(C)C(=O)CCNC(=O)Cn1cnc2ccccc2c1=O` gave HNF4A DNA FP -0.6, IDE cell activ 6.6, IDE inh 1.8, TPT1 inhibitor -1.7, CSN inh -1.2 and Rpn11 block inactive.
Screening Cc1ccccc1OCC(=O)Nc1ccc(S(=O)(=O)Nc2ccccn2)cc1 returned HNF4A DNA FP 0.7, IDE cell activ 9.0, IDE inh -2.9, TPT1 inhibitor 6.8, CSN inh -13.8 and Rpn11 block inactive.
`O=C(COC(=O)c1ccc(S(=O)(=O)NCc2ccco2)cc1)Nc1ccc(Cl)cn1` gave HNF4A DNA FP -4.9, IDE cell activ 3.7, IDE inh -2.4, TPT1 inhibitor -1.3, CSN inh 47.6* and Rpn11 block inactive.
For COc1ccc(/C=N/Nc2ncnc3c2[nH]c2ccc(C)cc23)c(OC)c1OC the results were HNF4A DNA FP 13.0, IDE inh 39.0*, TPT1 inhibitor 1.6, CSN inh 5.0 and Rpn11 block inactive.
Screening CSc1ncccc1C(=O)OCC(=O)NCCC1=CCCCC1 returned HNF4A DNA FP -2.3, IDE cell activ -6.1, IDE inh -0.1, TPT1 inhibitor -2.9, CSN inh 0.6 and Rpn11 block inactive.
Screening CCCCn1cc(SCC(=O)O)c2ccccc21 returned HNF4A DNA FP -4.7, IDE cell activ 1.6, IDE inh 7.2, TPT1 inhibitor -3.2, CSN inh 59.1* and Rpn11 block inactive.
`COc1cc(/C=C2/CCCC(C(=O)C(F)(F)F)=C2O)ccc1O` gave HNF4A DNA FP 1.9, IDE cell activ -0.4, IDE inh 3.1, TPT1 inhibitor 18.8, CSN inh 0.5 and Rpn11 block inactive.
`Cc1cc(N=Cc2cc(Br)ccc2O)no1` gave HNF4A DNA FP 4.1, IDE cell activ 4.5, IDE inh 0.1, TPT1 inhibitor -1.1, CSN inh -1.3 and Rpn11 block inactive.
For Nc1c2c(nc3ccccc13)CCC2 the results were HNF4A DNA FP 34.9*, IDE cell activ 6.8, IDE inh 9.4, TPT1 inhibitor -5.0, CSN inh -0.5 and Rpn11 block inactive.
For CN(Cc1cnn(-c2ccccc2)c1)C(=O)c1ccc(S(=O)(=O)NCc2ccco2)cc1 the results were HNF4A DNA FP 4.4, CSN inh 45.0* and Rpn11 block inactive.
`CCn1c(CCNC(=O)c2ccc(C)cc2)n[nH]c1=S` gave HNF4A DNA FP 0.4, IDE cell activ -5.3, IDE inh 3.1, TPT1 inhibitor -0.6, CSN inh 1.4 and Rpn11 block inactive.
`Cc1ccc(N(C(=O)c2snc(C(N)=O)c2N)C(CC(C)C)C(=O)NC2CCCC2)cc1` (configuration not stated) gave HNF4A DNA FP -2.5, IDE cell activ 0.2, IDE inh -1.9, TPT1 inhibitor -2.3, CSN inh 110.5* and Rpn11 block inactive.

Source: PubChem (several laboratories)
